Screens (PubChem)
Hits are enriched below; roughly 3.9% of the tested compounds scored in any of these assays.
SR-BI uptake up: activators of SR-BI mediated HDL lipid uptake | activation, % at 12.5 µM | CHO ldlA[mSR-BI] cells, DiI-HDL uptake fluorescence, 3 h; 100 = double the neutral-control signal | hit rate 0.096% among 320,000;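 active = mean replicate activation of at least 60% and every replicate at or above 60%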
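Test system: SR-BI-overexpressing, LDLR-lacking CHO cells; Also added: labelled HDL, 10 µg/mL; Measured by: bottom-read cell fluorescence after medium removal, ex 550/em 595 nm; Timing: 3 h uptake period with compound, 37 °C; Buffer or medium: F12, 0.5% BSA, 25 mM HEPES; Doses: single compound concentration, delivered by pin transfer.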
ABCB6 inh 2: blocks the human ABCB6 transporter; Q9NP58; K562-ABCB6 porphyrin accumulation, flow cytometry, 1 h; stronger effect = lower value; fluorescence ratio to DMSO, % at 10 µM; hit rate 0.19% among 360,000; AID 602162;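 active = fluorescence ratio to DMSO below 75%, the collection mean minus 3 SD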;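 note: signal is porphyrin accumulated inside mitochondria; lower ratio means ABCB6 inhibition with less porphyrin fluorescence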
AHR act: activators of human aryl hydrocarbon receptor | P35869 | AHR-responsive luciferase reporter cells, luminescence | activation, % at 5 µM | hit rate 2.5% among 320,000 | AID 2796; in the data active = activation above about 47%
Target sequence (P35869 whole entry, looked up): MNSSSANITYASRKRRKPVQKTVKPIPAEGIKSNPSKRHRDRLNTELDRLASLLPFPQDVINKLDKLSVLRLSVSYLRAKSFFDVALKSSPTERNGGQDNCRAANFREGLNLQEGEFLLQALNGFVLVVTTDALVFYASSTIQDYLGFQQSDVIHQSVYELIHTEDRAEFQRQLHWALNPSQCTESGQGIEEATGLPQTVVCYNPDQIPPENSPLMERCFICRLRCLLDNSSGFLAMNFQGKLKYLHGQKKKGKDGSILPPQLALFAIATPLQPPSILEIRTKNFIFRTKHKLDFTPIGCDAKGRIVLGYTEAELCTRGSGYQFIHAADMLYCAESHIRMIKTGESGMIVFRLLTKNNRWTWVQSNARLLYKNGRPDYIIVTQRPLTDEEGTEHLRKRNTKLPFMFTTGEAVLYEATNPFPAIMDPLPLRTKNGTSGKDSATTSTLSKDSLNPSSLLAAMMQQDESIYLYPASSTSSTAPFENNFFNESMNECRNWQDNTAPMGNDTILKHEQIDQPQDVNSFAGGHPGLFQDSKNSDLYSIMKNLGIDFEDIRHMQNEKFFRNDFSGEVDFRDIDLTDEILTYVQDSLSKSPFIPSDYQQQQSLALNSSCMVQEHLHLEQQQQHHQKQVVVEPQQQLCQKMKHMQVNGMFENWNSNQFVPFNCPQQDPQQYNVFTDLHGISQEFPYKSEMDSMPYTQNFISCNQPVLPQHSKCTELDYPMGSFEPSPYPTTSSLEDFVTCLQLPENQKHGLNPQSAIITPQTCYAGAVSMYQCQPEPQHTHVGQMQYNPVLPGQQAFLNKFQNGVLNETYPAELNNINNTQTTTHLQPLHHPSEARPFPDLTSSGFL
SR-BI DiI inh: mouse SR-BI HDL lipid transfer inhibition. Q61009. ldlA[mSR-BI] CHO cells, DiI-HDL uptake fluorescence, 3 h. inhibition, % at 12.5 µM. hit rate 0.96% among 320,000;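 active = mean replicate inhibition of at least 70% and a set share of replicates each scoring 70 or more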
HIF activator: HIF pathway transcriptional activation. hit rate 0.32% among 300,000. U2OS HRE-luciferase reporter, luminescence; normalized: DMSO 0%, desferrioxamine 100%. activation, % at 7.5 µM (by protocol);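 active = mean activation of at least 10% of the iron chelator positive control signal, with at least half of replicates also reaching 10%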
GAA850 FXN act: activators of GAA850 frataxin (FXN) promoter | hit rate 0.56% among 360,000 | AID 540364 | activation, % at 6 µM | HEK293 lucGAA850 FXN promoter luciferase reporter, 24 h; percent of 10 µM SAHA response;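 active = activation above the average of all compounds screened plus 3 SD, cutoff fixed separately per campaign, cut at about 7.5% in these data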
GAA30 counter: counter-screen for GAA850 frataxin promoter activators: GAA30 promoter activation. shares compounds with GAA850 FXN act. HEK293 lucGAA30 FXN promoter luciferase, 24 h; DMSO = 0%, 5 µM ipriflavone = 100%. activation, % at 6 µM. hit rate 66% among 1,900;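 active = mean activation above the mean of solvent-only control wells plus 3 SD, cut at about 22% in these data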;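 note: counterscreen of GAA850 promoter hits where activity marks nonselective or luminescence artifacts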
FXN GAA850 conf: confirmation of GAA850 frataxin (FXN) promoter activators; shares compounds with GAA850 FXN act; HEK293 lucGAA850 FXN promoter luciferase reporter, 24 h; 100% = activation by SAHA; activation, % at 6 µM; hit rate 86% among 1,900;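 active = mean activation above a set limit taken from the primary screen, cut at about 8% in these data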
A number is an active result.

What do the screens show for `Cc1ccc(C(=O)NN=Cc2ccc3c(c2)OCO3)cc1`?
SR-BI uptake up: inactive; ABCB6 inh 2: inactive; SR-BI DiI inh: inactive; GAA850 FXN act: inactive

What do the screens show for `Cc1cccc(/N=C/c2sc3ccccc3c2O)n1`?
ABCB6 inh 2: inactive; AHR act: inactive; HIF activator: inactive; GAA850 FXN act: inactive

Results for C=CCn1c2ccccc2c(=O)c2cc(C#Cc3ccsc3)ccc21 ?
AHR act: inactive; HIF activator: inactive

Results for CCS(=O)(=O)Nc1cc(-c2nc3cccnc3s2)ccc1C ?
SR-BI uptake up: inactive; ABCB6 inh 2: inactive; AHR act: 70; SR-BI DiI inh: inactive; HIF activator: inactive; GAA850 FXN act: 7.9; GAA30 counter: 117; FXN GAA850 conf: 34

What do the screens show for `CC1C/C(=N/NC(=O)c2ccc(CSc3nc4ccccc4[nH]3)cc2)CC(C)(C)C1` (centres undefined)?
SR-BI uptake up: inactive; ABCB6 inh 2: inactive; AHR act: inactive; SR-BI DiI inh: inactive; HIF activator: inactive; GAA850 FXN act: inactive

What do the screens show for `COc1cc(/C=C/C(=O)Nc2ccc(S(=O)(=O)Nc3ncccn3)cc2)ccc1OCC#N`?
SR-BI uptake up: inactive; ABCB6 inh 2: inactive; SR-BI DiI inh: inactive; GAA850 FXN act: inactive

Results for CN(C(=O)c1cccc(COc2ccc(Cl)cc2Cl)c1)c1ccccc1 ?
SR-BI uptake up: inactive; ABCB6 inh 2: inactive; AHR act: inactive; SR-BI DiI inh: inactive; HIF activator: inactive; GAA850 FXN act: 8.3; GAA30 counter: 102; FXN GAA850 conf: 39

What do the screens show for `S=C(NC12CC3CC(CC(C3)C1)C2)N1CCCC1`?
SR-BI uptake up: inactive; ABCB6 inh 2: inactive; AHR act: inactive; SR-BI DiI inh: inactive; HIF activator: inactive; GAA850 FXN act: 9.4; GAA30 counter: 26.6; FXN GAA850 conf: 10.8

Results for CCCN1C(=O)c2ccc(C(=O)Nc3cc(C)ccc3O)cc2C1=O ?
SR-BI uptake up: inactive; ABCB6 inh 2: inactive; AHR act: inactive; SR-BI DiI inh: inactive; HIF activator: inactive; GAA850 FXN act: inactive

What do the screens show for `Cc1ccc(/C=C2\Oc3cc(OC(=O)N4CCOCC4)ccc3C2=O)cc1`?
SR-BI uptake up: inactive; ABCB6 inh 2: inactive; AHR act: inactive; SR-BI DiI inh: inactive; HIF activator: inactive; GAA850 FXN act: inactive

How did C=CCn1c(N)c(C(=O)NCCC2=CCCCC2)sc1=S do in these assays?
SR-BI uptake up: inactive; ABCB6 inh 2: inactive; AHR act: inactive; SR-BI DiI inh: inactive; HIF activator: inactive; GAA850 FXN act: 7.6; GAA30 counter: 92; FXN GAA850 conf: 35

What do the screens show for `CCOc1ccc2ccccc2c1/C=N/NC(=O)c1cc(C)[nH]n1`?
SR-BI uptake up: inactive; ABCB6 inh 2: inactive; AHR act: inactive; SR-BI DiI inh: inactive; HIF activator: inactive; GAA850 FXN act: inactive

How did COc1ccccc1NC(=O)c1sc2ncn(CC(=O)Nc3ccccc3)c(=O)c2c1C do in these assays?
ABCB6 inh 2: inactive; AHR act: inactive; HIF activator: inactive; GAA850 FXN act: 13; GAA30 counter: inactive; FXN GAA850 conf: inactive

What do the screens show for `CCOC(=O)c1c(CSC(=N)N)n(-c2ccc(C)cc2)c2cc(Br)c(OC(C)=O)cc12`?
SR-BI uptake up: inactive; ABCB6 inh 2: inactive; AHR act: inactive; SR-BI DiI inh: inactive; HIF activator: inactive; GAA850 FXN act: 12.5; GAA30 counter: inactive; FXN GAA850 conf: 38.0

Results for O=C(Nc1ccc2c(c1)OCCO2)c1ccc(Cl)cc1Cl ?
SR-BI uptake up: inactive; ABCB6 inh 2: inactive; AHR act: inactive; SR-BI DiI inh: inactive; HIF activator: inactive; GAA850 FXN act: inactive
